# Test results from ChEMBL document CHEMBL5233202, “Metabolically stable apelin-analogues, incorporating cyclohexylalanine and homoarginine, as potent apelin receptor activators” (RSC Med Chem, 2021).
# pEC50, pKi: −log10 of the molar value. Non-standard residues stand in square brackets, D forms with d. Residues, ends and D or L forms follow the SMILES beside them. Phe(4-Br) = N[C@@H](Cc1ccc(Br)cc1)C(=O)O; hArg = N=C(N)NCCCC[C@H](N)C(=O)O; Cha = N[C@@H](CC1CCCCC1)C(=O)O; NMeL = CN[C@@H](CC(C)C)C(=O)O; Nle = CCCC[C@H](N)C(=O)O; Aib = CC(C)(N)C(=O)O
# Experiments:
# [1] = Stability in human plasma assessed as half life at 1 mM measured for 24 hrs by LC-MS analysis; assay type: ADME, cell-free
# Outline: (§1)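 Plasma (20 μL, human or murine) prewarmed to 37 °C, then 5 μL of 1 mM peptide added and incubated at 37 °C. Samples quenched at 1, 3, 6 and 24 h with 6 M GuHCl/80% ACN and Dans-YVG internal standard, centrifuged, solid-phase extracted and analyzed by LC-MS. Peptide/standard peak-area ratio normalized to 0 h; triplicates.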
# Mus musculus [2] = assay: Hypotensive effect in anesthetized wild type mouse assessed as change in mean arterial blood pressure at 1.4 uM/Kg, iv administered via right jugular vein measured for 60 mins; assay type: functional; settings: 1 h
# Outline: (§2)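 Anesthetized mice received peptide at 1.4 μM kg−1 body weight, or equal-volume saline, by injection into the right jugular vein (n = 3). HR, MABP, SBP and DBP were recorded from blood pressure traces and reported as mean ± S.E.M.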
# Apelin receptor [3] = target: T1, Apelin receptor (Homo sapiens, UniProt P35414); assay: Activation of recombinant human APJ receptor expressed in rat Chem-5 cells assessed as increase in Ca2+ mobilization by FLIPR Calcium 6-QF fluorescent dye based assay; assay type: cell-based
# T1 sequence (P35414 whole entry): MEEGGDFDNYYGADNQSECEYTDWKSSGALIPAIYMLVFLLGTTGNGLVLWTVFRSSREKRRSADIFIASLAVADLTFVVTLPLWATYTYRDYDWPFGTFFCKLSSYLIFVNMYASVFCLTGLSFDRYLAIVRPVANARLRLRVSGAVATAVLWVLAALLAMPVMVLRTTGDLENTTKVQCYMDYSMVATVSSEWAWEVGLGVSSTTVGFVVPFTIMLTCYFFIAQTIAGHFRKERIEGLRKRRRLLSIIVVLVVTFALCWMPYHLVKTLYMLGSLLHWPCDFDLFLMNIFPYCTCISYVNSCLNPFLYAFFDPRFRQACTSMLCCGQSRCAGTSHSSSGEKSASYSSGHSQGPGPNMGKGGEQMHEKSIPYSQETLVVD
# Outline: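 Frozen Chem-5 cells stably expressing human APJ, thawed per supplier protocol, loaded 1 h with Calcium 6-QF dye in HBSS/20 mM HEPES/0.2% DMSO/2.5 mM probenecid, pH 7.6. Cells washed three times and rested 10 min, then read on FLIPR. Agonist response taken as maximum fluorescence change over baseline. pEC50 from four-parameter logistic fit; triplicates.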
# Mus musculus [4] = assay: Hypotensive effect in anesthetized wild type mouse assessed as total time duration of hypotensive effect at 1.4 uM/Kg, iv administered via right jugular vein measured for 60 mins; assay type: functional; settings: 1 h; outline: as §2
# Neprilysin (NEP) = Neprilysin (NEP) (Homo sapiens, UniProt P08473); assay: Proteolytic stability assessed as recombinant human NEP-mediated compound degradation by measuring half life incubated for 24 hrs by LC-MS analysis; assay type: ADME; settings: recombinant human neprilysin (NEP)
# Chain of Neprilysin (NEP) (P08473 whole entry): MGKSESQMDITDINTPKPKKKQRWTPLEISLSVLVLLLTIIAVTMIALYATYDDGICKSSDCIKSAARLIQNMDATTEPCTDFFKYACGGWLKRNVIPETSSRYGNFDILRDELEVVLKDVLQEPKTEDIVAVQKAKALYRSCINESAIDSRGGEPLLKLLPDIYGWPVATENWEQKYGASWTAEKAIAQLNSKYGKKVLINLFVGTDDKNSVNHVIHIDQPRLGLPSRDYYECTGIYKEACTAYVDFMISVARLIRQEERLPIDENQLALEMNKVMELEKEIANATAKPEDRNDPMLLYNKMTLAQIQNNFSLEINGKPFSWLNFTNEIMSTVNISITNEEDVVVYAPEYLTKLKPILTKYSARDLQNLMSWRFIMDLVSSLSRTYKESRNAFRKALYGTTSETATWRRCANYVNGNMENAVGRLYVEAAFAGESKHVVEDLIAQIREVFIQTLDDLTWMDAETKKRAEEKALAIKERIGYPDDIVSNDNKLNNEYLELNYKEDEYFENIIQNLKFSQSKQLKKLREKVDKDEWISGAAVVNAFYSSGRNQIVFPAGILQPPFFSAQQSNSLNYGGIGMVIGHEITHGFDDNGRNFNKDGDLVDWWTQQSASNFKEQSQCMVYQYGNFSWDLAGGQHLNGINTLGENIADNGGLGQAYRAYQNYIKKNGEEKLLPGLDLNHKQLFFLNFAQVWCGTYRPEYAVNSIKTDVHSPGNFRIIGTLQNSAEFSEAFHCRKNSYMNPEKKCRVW
# Apelin receptor [5] = target: T2, Apelin receptor (Rattus norvegicus, UniProt Q9JHG3); assay: Displacement of [125I]-pyr-1-apelin-13 from EGFP tagged rat apelin receptor expressed in CHO cell membrane incubated for 3 hrs by gamma counter analysis; assay type: cell membranes
# T2 sequence (Q9JHG3 whole entry): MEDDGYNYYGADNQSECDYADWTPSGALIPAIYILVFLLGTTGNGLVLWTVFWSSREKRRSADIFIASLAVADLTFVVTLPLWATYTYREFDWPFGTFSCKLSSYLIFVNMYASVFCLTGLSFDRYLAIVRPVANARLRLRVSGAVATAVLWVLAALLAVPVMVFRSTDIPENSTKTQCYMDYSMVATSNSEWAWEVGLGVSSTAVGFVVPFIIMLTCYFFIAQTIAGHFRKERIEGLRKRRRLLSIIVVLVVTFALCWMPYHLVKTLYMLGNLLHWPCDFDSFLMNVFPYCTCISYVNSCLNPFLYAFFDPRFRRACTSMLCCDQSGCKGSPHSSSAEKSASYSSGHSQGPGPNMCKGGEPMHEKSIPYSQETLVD
# Outline: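 Crude membranes (1 μg/assay) from CHO cells stably expressing wild-type rat APJ-EGFP, incubated 3 h at 20 °C with 0.2 nM [125I]-pyr-1-apelin-13 (Lys8 Bolton–Hunter monoiodinated) and competitor at various concentrations. Binding buffer: 50 mM HEPES, 5 mM MgCl2, 1% BSA, pH 7.5. Quenched with cold buffer, GF/C filtered and washed, gamma counted; triplicates.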
# [6] = Stability in mouse plasma assessed as half life at 1 mM measured for 24 hrs by LC-MS analysis; assay type: ADME, cell-free; outline: as §1
# [7] = Protein binding in pooled human plasma at 100 uM incubated for 3 hrs by equilibrium dialysis method; assay type: ADME, cell-free; settings: read-out: PPB (converted)
# Outline: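 Equilibrium dialysis. DMSO stock (1 mM) diluted to 100 μM final in 55% pooled human plasma stabilized with EDTA and MLN-4760, dialyzed against PBS pH 7.4 at 37 °C, 120 rpm, 3 h. Retentate diluted with PBS and dialysate with plasma, then quenched with 10% TFA/acetonitrile. Dans-YVG internal standard added, centrifuged, LC-MS.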
# Neprilysin = Neprilysin (Homo sapiens, UniProt P08473); assay: Proteolytic stability assessed as recombinant human NEP-mediated compound degradation incubated for 24 hrs by LC-MS analysis; assay type: ADME
# Chain of Neprilysin (P08473 whole entry): as the sequence (P08473 whole entry) above
# Outline: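 Recombinant human NEP diluted to 2 ng μL−1 in NEP-B buffer and preincubated 10 min at 37 °C. Peptide (1 mM aqueous solution) added and incubated at 37 °C. Aliquots taken at 0, 2, 10, 20 and 48 h, quenched and quantified by LC-MS; triplicate per time point.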
SMILES,half-life at 1000 µM [1],Activity (Mus musculus [2]),pEC50 (Apelin receptor [3]),Time (Mus musculus [4]),half-life (Neprilysin (NEP)),pKi (Apelin receptor [5]),half-life at 1000 µM [6],"fraction unbound at 3 h, 100 µM [7]",Stability (Neprilysin)
CCCC[C@H](NC(=O)[C@@H]1CCCN1C(=O)CNC(=O)[C@H](CCCCN)NC(=O)[C@H](Cc1c[nH]cn1)NC(=O)[C@H](CO)NC(=O)[C@H](CC(C)C)N(C)C(=O)[C@H](CCCNC(=N)N)NC(=O)[C@@H]1CCCN1C(=O)[C@H](CCCNC(=N)N)NC(=O)[C@@H]1CCC(=O)N1)C(=O)NC(C)(C)C(=O)N[C@@H](Cc1ccc(Br)cc1)C(=O)O,3.54 h,9.52 mmHg,8.17,26 min,40.3 h,–,–,–,–
CCCC[C@H](NC(=O)[C@@H]1CCCN1C(=O)CNC(=O)[C@H](CCCCN)NC(=O)[C@H](Cc1c[nH]cn1)NC(=O)[C@H](CO)NC(=O)[C@H](CC(C)C)NC(=O)[C@H](CCCNC(=N)N)NC(=O)[C@@H]1CCCN1C(=O)[C@H](CCCNC(=N)N)NC(=O)[C@@H]1CCC(=O)N1)C(=O)NC(C)(C)C(=O)N[C@@H](Cc1ccc(Br)cc1)C(=O)O,0.81 h,23.88 mmHg,8.37,60 min,10.3 h,–,–,–,–
CCCC[C@H](NC(=O)[C@@H]1CCCN1C(=O)CNC(=O)[C@H](CCCCN)NC(=O)[C@H](Cc1c[nH]cn1)NC(=O)[C@H](CO)NC(=O)[C@H](CC(C)C)NC(=O)[C@H](CCCCNC(=N)N)NC(=O)[C@@H]1CCCN1C(=O)[C@H](CCCNC(=N)N)NC(=O)[C@@H]1CCC(=O)N1)C(=O)NC(C)(C)C(=O)N[C@@H](Cc1ccc(Br)cc1)C(=O)O,1.31 h,26.44 mmHg,8.66,60 min,19 h,9.17,–,–,–
CCCC[C@H](NC(=O)[C@@H]1CCCN1C(=O)CNC(=O)[C@H](CCCCN)NC(=O)[C@H](Cc1c[nH]cn1)NC(=O)[C@H](CO)NC(=O)[C@H](CC1CCCCC1)NC(=O)[C@H](CCCCNC(=N)N)NC(=O)[C@@H]1CCCN1C(=O)[C@H](CCCNC(=N)N)NC(=O)[C@@H]1CCC(=O)N1)C(=O)NC(C)(C)C(=O)N[C@@H](Cc1ccc(Br)cc1)C(=O)O,2.58 h,15.33 mmHg,8.43,57 min,21.9 h,9.43,–,–,–
CCCC[C@H](NC(=O)[C@@H]1CCCN1C(=O)CNC(=O)[C@H](CCCCN)NC(=O)[C@H](Cc1c[nH]cn1)NC(=O)[C@H](CO)NC(=O)[C@H](CC1CCCCC1)NC(=O)[C@H](CCCNC(=N)N)NC(=O)[C@@H]1CCCN1C(=O)[C@H](CCCNC(=N)N)NC(=O)[C@@H]1CCC(=O)N1)C(=O)NC(C)(C)C(=O)N[C@@H](Cc1ccc(Br)cc1)C(=O)O,1.77 h,0.23 mmHg,8.62,15 min,22.1 h,9.24,–,–,–
CCCC[C@H](NC(=O)[C@@H]1CCCN1C(=O)CNC(=O)[C@H](CCCCN)NC(=O)[C@H](Cc1c[nH]cn1)NC(=O)[C@H](CO)NC(=O)[C@H](CC1CCCCC1)NC(=O)[C@H](CCCNC(=N)N)NC(=O)[C@@H]1CCCN1C(=O)[C@H](CCCNC(=N)N)NC(=O)[C@H](CCC(N)=O)NC(=O)[C@H](CCCNC(=N)N)NC(=O)[C@H](CCCNC(=N)N)NC(=O)[C@H](Cc1ccccc1)NC(=O)[C@@H](N)CCCCN)C(=O)NC(C)(C)C(=O)N[C@@H](Cc1ccc(Br)cc1)C(=O)O (H-KFRRQRPR[Cha]SHKGP[Nle][Aib][Phe(4-Br)]-OH),4.34 h,19.72 mmHg,8.42,60 min,47 h,8.80,–,–,–
CCCC[C@H](NC(=O)[C@@H]1CCCN1C(=O)CNC(=O)[C@H](CCCCN)NC(=O)[C@H](Cc1c[nH]cn1)NC(=O)[C@H](CO)NC(=O)[C@H](CC(C)C)N(C)C(=O)[C@H](CCCNC(=N)N)NC(=O)[C@@H]1CCCN1C(=O)[C@H](CCCNC(=N)N)NC(=O)[C@H](CCC(N)=O)NC(=O)[C@H](CCCNC(=N)N)NC(=O)[C@H](CCCNC(=N)N)NC(=O)[C@H](Cc1ccccc1)NC(=O)[C@@H](N)CCCCN)C(=O)NC(C)(C)C(=O)N[C@@H](Cc1ccc(Br)cc1)C(=O)O (H-KFRRQRPR[NMeL]SHKGP[Nle][Aib][Phe(4-Br)]-OH),8.29 h,31.98 mmHg,8.56,60 min,> 48 h,–,0.99 h,0.45,–
CCCC[C@H](NC(=O)[C@@H]1CCCN1C(=O)CNC(=O)[C@H](CCCCN)NC(=O)[C@H](Cc1c[nH]cn1)NC(=O)[C@H](CO)NC(=O)[C@H](CC(C)C)NC(=O)[C@H](CCCCNC(=N)N)NC(=O)[C@@H]1CCCN1C(=O)[C@H](CCCNC(=N)N)NC(=O)[C@H](CCC(N)=O)NC(=O)[C@H](CCCNC(=N)N)NC(=O)[C@H](CCCNC(=N)N)NC(=O)[C@H](Cc1ccccc1)NC(=O)[C@@H](N)CCCCN)C(=O)NC(C)(C)C(=O)N[C@@H](Cc1ccc(Br)cc1)C(=O)O (H-KFRRQRP[hArg]LSHKGP[Nle][Aib][Phe(4-Br)]-OH),3.06 h,40.45 mmHg,8.17,60 min,40.6 h,9.08,–,–,–
CCCC[C@H](NC(=O)[C@@H]1CCCN1C(=O)CNC(=O)[C@H](CCCCN)NC(=O)[C@H](Cc1c[nH]cn1)NC(=O)[C@H](CO)NC(=O)[C@H](CC1CCCCC1)NC(=O)[C@H](CCCCNC(=N)N)NC(=O)[C@@H]1CCCN1C(=O)[C@H](CCCNC(=N)N)NC(=O)[C@H](CCC(N)=O)NC(=O)[C@H](CCCNC(=N)N)NC(=O)[C@H](CCCNC(=N)N)NC(=O)[C@H](Cc1ccccc1)NC(=O)[C@@H](N)CCCCN)C(=O)NC(C)(C)C(=O)N[C@@H](Cc1ccc(Br)cc1)C(=O)O (H-KFRRQRP[hArg][Cha]SHKGP[Nle][Aib][Phe(4-Br)]-OH),6.28 h,44.9 mmHg,8.36,60 min,46.4 h,8.96,0.52 h,0.35,–
CCCC[C@H](NC(=O)[C@@H]1CCCN1C(=O)CNC(=O)[C@H](CCCCN)NC(=O)[C@H](Cc1c[nH]cn1)NC(=O)[C@H](CO)NC(=O)[C@H](CC(C)C)N(C)C(=O)[C@H](CCCCNC(=N)N)NC(=O)[C@@H]1CCCN1C(=O)[C@H](CCCNC(=N)N)NC(=O)[C@H](CCC(N)=O)NC(=O)[C@H](CCCNC(=N)N)NC(=O)[C@H](CCCNC(=N)N)NC(=O)[C@H](Cc1ccccc1)NC(=O)[C@@H](N)CCCCN)C(=O)NC(C)(C)C(=O)N[C@@H](Cc1ccc(Br)cc1)C(=O)O (H-KFRRQRP[hArg][NMeL]SHKGP[Nle][Aib][Phe(4-Br)]-OH),5.63 h,34.69 mmHg,6.56,60 min,–,8.85,0.38 h,–,Stable
